CHOP UPR activ: activators of apoptotic CHOP UPR arm, primary screen, cell-based, CHO-CHOP luciferase reporter, luminescence, uHTS | UPR activation; percent of tunicamycin response over DMSO baseline | activation, % at 10 µM | 0.34% of 330,000 active;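 active = at 10 µM dose, activation of 40% or more, normalized to positive control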;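 also: 100% = tunicamycin at 10 µg/mL and 0% = DMSO alone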
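Test system: CHO CHOP reporter cells. Input: 500 CHO-CHOP cells per well. Medium: F12 with 10% FBS. Technique: luciferase luminescence. Measure: percent activation relative to tunicamycin control. Dosing: 10 µM compound, 0.5% DMSO. Timing: 16-18 h cell attachment, then 6 h compound exposure, 37 °C.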
T cruzi inh: inhibitors of intracellular T. cruzi growth, primary screen, luminescence, NIH3T3 host cells; inhibition, % (concentration not given with the values); AID 1885, 2009; T. cruzi beta-gal in NIH3T3, 90 h; 1.4% of 300,000 active;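 active = mean inhibition across valid replicates above about 55%, limit read from the data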;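 also: signal also drops with host cell toxicity which is not excluded here; 0% = plate median of DMSO wells and 100% = zero luminescence signal; higher percent means less beta-gal luminescence so fewer parasites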
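System – NIH/3T3 host cells with β-galactosidase reporter T. cruzi · Doses – single 50 nL compound addition per well in DMSO · Reagent – 5000 T. cruzi trypomastigotes/well · Medium – Low-serum DMEM with 2% FBS · Timing – ≥90 h infection period, 3 h prior cell attachment · Evaluation – parasite load inhibition, % · Technique – GalScreen luminescence, 60 min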
CHOP inh: inhibitors of CHOP promoter induction, primary screen, cell-based, unfolded protein response, luciferase reporter; CHO-K1 CHOP-promoter luciferase, tunicamycin-induced, 15-18 h; AID 2732, 2010; inhibition, % at 10 µM; 3.8% of 220,000 active;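 active = compounds that reduced the stress-induced luciferase reporter signal by more than about 70% of percent inhibition, limit read from the data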;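 also: 0% = tunicamycin plus vehicle and 100% = wells without tunicamycin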
Dynein transport: inhibitors of GR-EGFP nuclear translocation, primary screen, dynein cargo transport inhibitor project, imaging, high-content, 3617.4 mouse cells | test concentration mostly 20 µM; stimulated with dexamethasone, 1 µM; hits give low values | z-score, hits read low | 0.47% of 220,000 active | AID 1381, 2008;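 active = plate z-score of nuclear minus cytoplasmic receptor signal below a set negative limit, without overly bright fluorescence or cell loss, cut at about -3.5 in these data, passing the limit was not always enough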;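 also: z-score of nuclear minus cytoplasmic ring GR-EGFP intensity difference per well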
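Also added: dexamethasone, 1.0 µM final. Medium: tet-free, stripped-serum medium. Detection: fixed, Hoechst-stained cells imaged at 10x for EGFP. Read-out: nuclear-to-cytoplasmic GR-EGFP distribution per well. Times: induction 48 h, compound 1 h, agonist 30 min.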
UPR XBP1 act: activators of adaptive XBP1 UPR arm, primary screen, cell-based, CHO-XBP1 luciferase reporter, luminescence, uHTS | IRE1-XBP1 UPR activation; percent of tunicamycin response, DMSO as zero | activation, % at 20 µM | 0.33% of 330,000 active;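 active = versus positive control, 20 µM dose yields 30% or more activation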;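 also: 100% = tunicamycin at 10 µg/mL and 0% = DMSO only wells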
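Material: CHO-XBP1 cells stably carrying IRE1-XBP1-driven luciferase reporter | Medium: F12 with 10% serum | Compound dosing: 20 µM single concentration, DMSO 1% | Incubation: Overnight seeding at 37 °C, 6 h compound treatment at 37 °C | Detection: Steady-Glo luminescence read | Read-out basis: % activation of reporter signal versus tunicamycin and DMSO controls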
Lmaj promast: Leishmania major promastigote growth inhibition, primary screen; Leishmania major promastigotes, resazurin fluorescence viability; inhibition, % at 10 µM; 9% of 200,000 active; in the data active = inhibition above about 50%;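 also: promastigotes grown with compound for 44 hours at 28 °C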
* hit, by the source's call; · = no result given. Shown is part of a subset that was picked to be rich in hits.

SMILES	CHOP UPR activ	T cruzi inh	CHOP inh	Dynein transport	UPR XBP1 act	Lmaj promast
CCOC(=O)c1c(-c2cccs2)csc1NC(C)=O	0	14	39	-0.21	-3	-7
Cc1nn(C)cc1CN1CCCC(C(=O)c2ccc(-c3ccccc3)cc2)C1 (configuration not stated)	1	62*	3	0.05	-3	90*
COc1ccc(OC)c(C(c2nnnn2C2CCCC2)N2CCN(c3ccccc3)CC2)c1 (configuration not stated)	0	·	-10	0.55	1	97*
O=C(O)C/C(=C\c1cccc(NC(=O)c2ccccc2Cl)c1)c1nc2ccccc2s1	2	4	-4	-1.3	-1	·
CCOP1(=O)OCC2OC(n3cnc4c(N)ncnc43)C(O)C2O1 (configuration not stated)	-1	-22	-1	-0.43	0	·
O=C(NNS(=O)(=O)c1ccc2ccccc2c1)C1CCN(Cc2ccccc2)CC1	·	12	54	-0.6	·	42
Cc1cc(O)ccc1N=Cc1c(C(F)(F)F)[nH][nH]c1=O	0	-4	12	-0.58	-1	52*
COc1ccccc1-c1nc(SCC(=O)N2CCC(C(N)=O)CC2)n[nH]1	1	·	·	·	1	·
CCOc1ccc(NC(=S)NC(C)C(c2ccccc2)N2CCN(C)CC2)cc1 (configuration not stated)	-1	-17	4	-0.47	-1	-7
Cc1onc(-c2c(Cl)cccc2Cl)c1C(=O)N1CCN(c2ccc(F)cc2)CC1	-1	14	·	·	-4	·
O=S(=O)(NCc1ccccc1)NCc1ccccc1	0	-18	73*	-0.33	1	-3
COc1ccccc1NC(=O)CSc1nc2c(sc3ccccc32)c(=O)n1CCN(C)C	-1	-7	29	-0.2	-3	3
COc1ccc(/C=C2\N=C(SC)SC2=O)cc1OC	0	-2	79*	-0.61	3	31
CCS(=O)(=O)N1CCN(S(=O)(=O)c2ccc(F)cc2)CC1	0	-6	-18	-0.25	-1	-4
Cc1cc2oc(=O)c(CC(=O)NCCCN(C)C)c(C)c2c2occ(C(C)(C)C)c12	4	59*	·	·	8	·
O=C(NCCc1c[nH]c2ccccc12)c1cc(S(=O)(=O)N2CCCCC2)ccc1N1CCOCC1	0	4	2	0.25	-1	65*
O=C(NCc1ccncc1)c1cccc(S(=O)(=O)Nc2ccc(F)cc2)c1	-1	·	·	·	0	·
Nc1nn(-c2ccccc2)c(N)c1N=Nc1cccc(F)c1	5	-6	-19	-0.97	6	·
O=C(/C=C/c1cccc(Cl)c1)NCc1cccs1	1	-12	1	-0.37	2	-1
O=C(NC(=S)Nn1cnc2c(cnn2-c2ccccc2)c1=O)c1ccc(Oc2ccccc2)cc1	-3	-7	73*	-0.46	-1	21
CCCC(=O)NC(c1ccc(Cl)cc1)c1ccc2cccnc2c1O (configuration not stated)	0	65*	·	·	1	·
Nc1nccc(/C=C/c2c(Cl)cccc2Cl)n1	5	21	53	-0.43	-2	·
C/C(=N\NC(=S)Nc1ccc(F)cc1)c1ccc2c(c1)OCCO2	7	43	4	0.34	3	77*
Cc1ccc(C)c(S(=O)(=O)N2CCCOC2CNC(=O)C(=O)NCCCn2ccnc2)c1 (configuration not stated)	3	3	24	-0.47	0	-3
Cc1cc(C(=O)CN2C(=O)NC3(CCCc4sccc43)C2=O)c(C)n1-c1ccc(Cl)cc1 (configuration not stated)	0	27	55	-0.52	3	84*
SMILES	CHOP UPR activ	T cruzi inh	CHOP inh	Dynein transport	UPR XBP1 act	Lmaj promast
Cc1cccc(N(CC(=O)NCCc2ccccc2)C(=O)CCC(=O)Nc2ccccn2)c1C	-1	8	·	·	0	·
CCC(=O)c1ccc2c(c1)OCCO2	2	-7	10	0.81	-4	·
Cc1onc(-c2c(Cl)cccc2Cl)c1C(=O)n1nnc2ccccc21	3	-29	96*	-1.3	-3	-3
COc1ccc(C(=O)NC(=S)Nc2ccc(N3CCOCC3)c(Cl)c2)cc1[N+](=O)[O-]	5	3	7	1.5	-2	100*
CCc1nnc(NS(=O)(=O)c2ccc(NC(=S)NC(=O)/C=C/c3ccccc3)cc2)s1	1	-1	29	-0.18	-2	-5
CN1CCN(c2oc(-c3ccccc3)nc2S(=O)(=O)c2ccc(Br)cc2)CC1	-2	23	·	·	-4	·
CC(C)c1cc(C(=O)N2CCN(C(c3ccccc3)c3ccccc3)CC2)no1	0	8	82*	-0.73	-5	-2
COc1cc(CNCCO)cc(Cl)c1OCc1ccccc1Cl	-1	11	-2	1.5	8	99*
O=C(Cn1nnc(-c2ccccc2Cl)n1)N1CCN(S(=O)(=O)c2ccc(Cl)cc2)CC1	-2	10	39	0.17	-1	99*
Oc1ccc(Cl)cc1CNCc1cccc2ccccc12	2	·	·	·	5	·
COc1cccc(C2SCC(=O)N2c2ccc(Cl)cc2)c1OC (configuration not stated)	2	13	10	0.18	1	67*
CCOc1ccc(C(=O)Nc2ccc(S(=O)(=O)N3C[C@@H]4C[C@@H](C3)c3cccc(=O)n3C4)cc2)cc1	2	·	·	·	-3	·
CCOc1cc(S(=O)(=O)N2CC=C(c3ccc(F)cc3)CC2)c(OCC)cc1-n1cnnn1	-1	35	·	0.36	-1	62*
Cc1ccc(Nc2nc(Cl)nc(NC(C)(C)C)n2)cc1	3	26	·	·	8	·
COc1cc2c(cc1NC(=O)COC(=O)[C@@H](NS(=O)(=O)c1cccc(Cl)c1)C(C)C)oc1ccccc12	6	9	21	0.27	0	62*
CCOc1ccc(S(=O)(=O)Nc2ccccc2C(=O)N2CCOCC2)cc1	0	-5	·	·	-4	·

High-throughput results from PubChem.
